# Assay results from ChEMBL document CHEMBL1126810, “Development of selective tight-binding inhibitors of leukotriene A4 hydrolase” (J Med Chem, 1993).
# B1: Leukotriene A-4 hydrolase (Homo sapiens), P09960 (protein)
# chain: MPEIVDTCSLASPASVCRTKHLHLRCSVDFTRRTLTGTAALTVQSQEDNLRSLVLDTKDLTIEKVVINGQEVKYALGERQSYKGSPMEISLPIALSKNQEIVIEISFETSPKSSALQWLTPEQTSGKEHPYLFSQCQAIHCRAILPCQDTPSVKLTYTAEVSVPKELVALMSAIRDGETPDPEDPSRKIYKFIQKVPIPCYLIALVVGALESRQIGPRTLVWSEKEQVEKSAYEFSETESMLKIAEDLGGPYVWGQYDLLVLPPSFPYGGMENPCLTFVTPTLLAGDKSLSNVIAHEISHSWTGNLVTNKTWDHFWLNEGHTVYLERHICGRLFGEKFRHFNALGGWGELQNSVKTFGETHPFTKLVVDLTDIDPDVAYSSVPYEKGFALLFYLEQLLGGPEIFLGFLKAYVEKFSYKSITTDDWKDFLYSYFKDKVDVLNQVDWNAWLYSPGLPPIKPNYDMTLTNACIALSQRWITAKEDDLNSFNATDLKDLSSHQLNEFLAQTLQRAPLPLGHIKRMQEVYNFNAINNSEIRFRWLRLCIQSKWEDAIPLALKMATEQGRMKFTRPLFKDLAAFDKSHDQAVRTYQEHKASMHPVTAMLVGKDLKVD
# Tests used:
# [1] = target: T1, Leukotriene A-4 hydrolase (Homo sapiens, UniProt P09960); assay: Inhibition of amidase activity of LTA4 hydrolase purified from human leukocytes
# T1 sequence (P09960 whole entry): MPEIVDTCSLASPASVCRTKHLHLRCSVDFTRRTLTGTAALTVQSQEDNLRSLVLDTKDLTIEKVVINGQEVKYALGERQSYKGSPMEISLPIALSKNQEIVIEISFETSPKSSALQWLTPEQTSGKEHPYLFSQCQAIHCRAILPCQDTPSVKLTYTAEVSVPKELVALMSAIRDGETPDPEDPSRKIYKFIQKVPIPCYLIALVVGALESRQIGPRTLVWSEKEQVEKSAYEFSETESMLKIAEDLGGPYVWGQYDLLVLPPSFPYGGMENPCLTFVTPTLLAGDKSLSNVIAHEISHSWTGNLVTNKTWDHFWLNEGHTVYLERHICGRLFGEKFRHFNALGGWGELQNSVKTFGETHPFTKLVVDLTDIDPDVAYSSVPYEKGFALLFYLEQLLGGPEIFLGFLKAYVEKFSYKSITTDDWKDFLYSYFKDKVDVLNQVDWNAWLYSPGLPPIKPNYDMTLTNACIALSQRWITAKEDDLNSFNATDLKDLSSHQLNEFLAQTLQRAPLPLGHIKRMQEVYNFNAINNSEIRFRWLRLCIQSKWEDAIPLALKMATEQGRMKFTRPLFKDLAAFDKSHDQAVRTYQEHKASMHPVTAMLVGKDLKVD
# [2] = Ratio kcat /Km ([…]/M 1/s); set-up: scale not given here
# [3] = target: T2, Leukotriene A-4 hydrolase (Homo sapiens) (UniProt P09960); assay: Kinetic parameter kcat against LTA4 hydrolase purified from human leukocytes
# T2 sequence (whole entry): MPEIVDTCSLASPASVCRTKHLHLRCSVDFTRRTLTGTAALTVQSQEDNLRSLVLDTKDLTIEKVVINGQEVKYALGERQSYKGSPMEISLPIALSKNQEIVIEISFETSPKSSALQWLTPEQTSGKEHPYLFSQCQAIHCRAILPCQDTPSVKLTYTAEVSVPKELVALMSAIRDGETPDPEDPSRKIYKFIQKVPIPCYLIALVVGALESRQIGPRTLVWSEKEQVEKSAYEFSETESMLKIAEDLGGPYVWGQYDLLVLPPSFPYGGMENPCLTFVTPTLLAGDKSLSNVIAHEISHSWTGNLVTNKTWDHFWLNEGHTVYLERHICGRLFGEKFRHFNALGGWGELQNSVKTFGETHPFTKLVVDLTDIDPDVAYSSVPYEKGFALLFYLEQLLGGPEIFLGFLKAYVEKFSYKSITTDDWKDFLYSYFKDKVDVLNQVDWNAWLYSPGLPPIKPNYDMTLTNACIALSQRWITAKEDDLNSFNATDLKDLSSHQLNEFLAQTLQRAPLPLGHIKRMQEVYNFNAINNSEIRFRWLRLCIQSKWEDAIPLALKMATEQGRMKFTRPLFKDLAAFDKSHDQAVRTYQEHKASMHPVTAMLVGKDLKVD
# Procedure, shortened: (§1)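 Amino acid amides tested as substrates in 50 mM Tris-Cl, pH 7.6, with 0.1 M NaCl. p-Nitroaniline release read at 410 nm using ε 8850 M⁻¹ cm⁻¹.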
# [4] = target: T1, Leukotriene A-4 hydrolase; assay: Ability at 1 mM to inhibit amidase activity of LTA4 hydrolase (1.4 ug) purified from human leukocytes; NI=No inhibition
# Procedure, shortened: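 Human leukocyte enzyme (1.4 μg) in 0.05 M Tris-HCl, pH 8.0, with 1.5 mM L-alanyl p-nitroanilide as substrate. Inhibitor tested at 1 mM; thiol compounds assayed with 5 mM DTT. p-Nitroaniline release followed spectrophotometrically at 405 nm.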
# Cytosol aminopeptidase = Cytosol aminopeptidase (Homo sapiens, UniProt P28838); assay: Inhibitory concentration against cytosolic leucine aminopeptidase
# Cytosol aminopeptidase, sequence (P28838 whole entry): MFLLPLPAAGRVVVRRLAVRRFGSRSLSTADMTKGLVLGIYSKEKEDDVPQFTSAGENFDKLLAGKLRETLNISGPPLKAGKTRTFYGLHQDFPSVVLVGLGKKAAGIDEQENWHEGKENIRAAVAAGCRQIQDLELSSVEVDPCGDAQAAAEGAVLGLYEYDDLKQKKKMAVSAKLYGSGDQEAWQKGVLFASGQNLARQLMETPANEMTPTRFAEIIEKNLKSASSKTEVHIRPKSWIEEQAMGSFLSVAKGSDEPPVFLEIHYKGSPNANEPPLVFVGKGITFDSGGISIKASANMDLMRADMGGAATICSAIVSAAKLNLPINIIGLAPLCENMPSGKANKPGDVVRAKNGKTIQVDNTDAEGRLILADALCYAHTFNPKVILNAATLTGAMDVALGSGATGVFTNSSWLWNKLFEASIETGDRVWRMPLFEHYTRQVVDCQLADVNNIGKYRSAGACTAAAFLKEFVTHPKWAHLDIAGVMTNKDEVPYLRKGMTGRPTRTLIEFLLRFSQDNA
# [5] = substrate: NC(N)=NCCC[C@H](N)C(=O)Nc1ccc([N+](=O)[O-])cc1; assay: (§2) Kinetic parameter Vmax against LTA4 hydrolase purified from human leukocytes was determined; procedure, shortened: as §1
# [6] = substrate: C[C@@H](N)C(=O)Nc1ccc([N+](=O)[O-])cc1; assay: as §2; procedure, shortened: as §1
# [7] = substrate: C[C@H](N)C(=O)Nc1ccc([N+](=O)[O-])cc1; assay: as §2; procedure, shortened: as §1
# [8] = substrate: NCCCC[C@H](N)C(=O)Nc1ccc([N+](=O)[O-])cc1; assay: as §2; procedure, shortened: as §1
# [9] = substrate: NC(N)=NCCC[C@H](N)C(=O)Nc1ccc([N+](=O)[O-])cc1; assay: (§3) Kinetic parameter (Km) for hydrolysis of LTA4 hydrolase purified from human leukocytes; procedure, shortened: as §1
# [10] = substrate: C[C@H](N)C(=O)Nc1ccc([N+](=O)[O-])cc1; assay: as §3; procedure, shortened: as §1
# [11] = substrate: NCCCC[C@H](N)C(=O)Nc1ccc([N+](=O)[O-])cc1; assay: as §3; procedure, shortened: as §1
molecule,measurement,setting,value
CC(C)C[C@H](/N=C(\S)[C@H](O)[C@H](N)Cc1ccccc1)C(=O)O,IC50,[1],> 100 µM
CC(C)C[C@H](N)C(=O)Nc1ccc([N+](=O)[O-])cc1,Ratio,[2],0.0005
same,k cat,[3],0.15 s⁻¹
COC(=O)[C@@H](O)[C@H](N)Cc1ccccc1,IC50,[4],Not Active
COC(=O)C(S)C(N)Cc1ccccc1 (stereo not given),IC50,[1],250 µM
CC(C)C[C@H](/N=C(\S)[C@@H](O)[C@H](N)Cc1ccccc1)C(=O)O,IC50,[1],> 100 µM
N[C@H](CS)Cc1ccc(OCc2ccccc2)cc1,IC50,Cytosol aminopeptidase,> 50 µM
C[C@H](N)C(=O)Nc1ccc([N+](=O)[O-])cc1,Ratio,[2],0.0012
same,k cat,[3],0.6 s⁻¹
NC(N)=NCCC[C@H](N)C(=O)Nc1ccc([N+](=O)[O-])cc1,Ratio,[2],0.00075
same,k cat,[3],0.15 s⁻¹
O=C(Nc1ccc([N+](=O)[O-])cc1)[C@@H]1CCCN1,Ratio,[2],0.0015
same,k cat,[3],0.15 s⁻¹
CC(C)C[C@H](NC(=O)C(S)C(N)Cc1ccccc1)C(=O)O (stereo not given in full),IC50,[1],> 250 µM
CC(C)C[C@H](/N=C(\S)[C@H](O)[C@@H](N)Cc1ccccc1)C(=O)O,IC50,[1],> 100 µM
N[C@@H](Cc1ccc(OCc2ccccc2)cc1)C(=O)C(=O)OCc1ccccc1,IC50,Cytosol aminopeptidase,> 100 µM
COC(=O)[C@H](O)[C@H](N)Cc1ccccc1,IC50,[4],Not Active
NCCCC[C@H](N)C(=O)Nc1ccc([N+](=O)[O-])cc1,Ratio,[2],0.00035
same,k cat,[3],0.035 s⁻¹
N[C@@H](Cc1ccccc1)[C@H](O)C(=O)NCc1ccccc1,IC50,[1],> 100 µM
CCOC(=O)CC(F)(F)C(=O)c1[nH]cnc1C,IC50,[1],> 1000 µM
NC(Cc1ccccc1)P(=O)(O)NCC(=O)O (stereo not given),IC50,[1],> 100 µM
COC(=O)C(=O)[C@@H](N)Cc1ccc(OCc2ccccc2)cc1,IC50,Cytosol aminopeptidase,50 µM
N[C@H](Cc1ccccc1)[C@H](O)C(=O)O,IC50,[4],Not Active
N[C@@H](Cc1ccccc1)[C@H](O)C(=O)OCc1ccccc1,IC50,[1],20 µM
N[C@@H](Cc1ccc(OCc2ccccc2)cc1)[C@H](O)C(=O)OCc1ccccc1,IC50,Cytosol aminopeptidase,80 µM
CCCCC/C=C\C\C=C/C=C/C=C/[C@@H]1O[C@H]1CCCC(=O)O,Ratio,[2],0.09
same,k cat,[3],0.68 s⁻¹
B1,Vmax (nM min-1 mg-1),[5],135
same,Vmax (nM min-1 mg-1),[6],0
same,Vmax (nM min-1 mg-1),[7],530
same,Vmax (nM min-1 mg-1),[8],30
same,Km,[9],200 µM
same,Km,[10],500 µM
same,Km,[11],100 µM
